Results of several laboratories.
Protocols differ between the studies behind these lines.
Target: Death-associated protein kinase 1 (DAPK1, Homo sapiens, UniProt P53355)

Cn1cc(-c2cccc(N3CCc4c(sc5c4CC(C)(C)C5)C3=O)c2CO)cc(Nc2ccncn2)c1=O — inhibition (enzyme activity; inhibitor; 1 µM): 1%
COc1ncccc1-c1cnn2ccc(N3CCN(C(=O)OC(C)C)CC3)nc12 — remaining binding (binding; competition with immobilised ligand; 1 µM): 82%
Cn1cncc1[C@](O)(COc1ccc(C#N)cc1-c1ccc(OC(F)(F)F)cc1)c1ccc(C#N)cc1 — remaining binding (cell-free assay; competition with immobilised ligand; 1 µM): 84%
Cn1cc(-c2cc(F)cc(N3CCn4c(cc5c4CCCC5)C3=O)c2CO)cc(Nc2ccc(N3CCN(C4COC4)CC3)cn2)c1=O — inhibition (enzyme activity; inhibitor; 0.1 µM): 8%
Cc1nn(C)cc1-c1nc2c(N3CCN(Cc4ccc(Cl)cc4)CC3)c(Cl)cnc2[nH]1 — remaining binding (binding; competition with immobilised ligand; 1 µM): 80%
CC(C)(C)c1cc(C=C(C#N)C#N)cc(Br)c1O — remaining activity (enzyme activity; inhibitor; 0.5 µM): 85.9%
COc1cc(Nc2ncc(F)c(Nc3ccc4c(n3)NC(=O)C(C)(C)O4)n2)cc(OC)c1OC — inhibition (binding; competition with immobilised ligand; 10 µM): 97%
Nc1ncc(-c2nc(N3CCOCC3)nc(N3CCOCC3)n2)c(C(F)F)n1 — remaining binding (binding; competition with immobilised ligand; 10 µM): 94%
O=c1[nH]c2ccccc2n1C1CCN(Cc2ccc(-c3[nH]c4cc5ncnc5cc4nc3-c3ccccc3)cc2)CC1 — remaining signal (cell-free assay; 0.5 µM): 82.9%
